Screening results (PubChem)
pCIP destab: p/CIP protein destabilization; Q05BA5; F442A p/CIP-EGFP cells, EGFP fluorescence, 16 h; decrease of EGFP signal, % at 10 µM; 290,000 tested, 0.01% active;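 active = EGFP signal decrease of at least 30% at 10 µM or well 3 SD below plate mean, unless failing retest; inactive = the rest, including hits failing retest or dose response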
T cruzi repl: T. cruzi replication inhibition. T. cruzi beta-gal in NIH3T3, luminescence, 90 h. inhibition, % (concentration not given with the values). 300,000 tested, 1.4% active;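 active = mean inhibition across valid replicates above about 55%, limit read from the data; inconclusive = mean below that limit but half or more replicates reach it; inactive = mean below it, under half of replicates reach it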;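 note: signal also drops with host cell toxicity which is not excluded here; higher percent means less beta-gal luminescence so fewer parasites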
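System: NIH/3T3 fibroblasts plus reporter T. cruzi. Medium: DMEM plus 2% FBS. Probe or stimulus: 5000 reporter trypomastigotes per well. Compound: single 50 nL compound addition per well in DMSO. Incubation: co-culture of at least 90 h after 3 h attachment. Detection: GalScreen β-gal luminescence, detergent lysis, 60 min. Evaluation: parasite load inhibition, %.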
UBC13 polyUb: inhibitors of human UBC13 polyubiquitin chain formation | TR-FRET | inhibition, % at 20 µM | 330,000 tested, 0.47% active | AID 485273; in the data active = inhibition above about 45%, passing the limit was not always enough; inconclusive = no clear call, values can overlap the other calls
Target sequence (P61088 whole entry, looked up): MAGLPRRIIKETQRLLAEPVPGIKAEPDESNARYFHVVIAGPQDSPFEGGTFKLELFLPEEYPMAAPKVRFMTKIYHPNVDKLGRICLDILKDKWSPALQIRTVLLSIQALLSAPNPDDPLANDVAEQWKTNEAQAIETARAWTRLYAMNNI
PP1 inh: PP1-alpha (human) inhibition in PP5 counter-screen | P62136 | purified PP1alpha, OMFP fluorescence | inhibition, % at 6.7 µM | 320,000 tested, 0.9% active | AID 2235;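 active = inhibition above the mean inhibition of all tested compounds plus 3 SD, computed separately for each screening campaign, cut at about 15% in these data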
Target sequence (P62136 whole entry, looked up): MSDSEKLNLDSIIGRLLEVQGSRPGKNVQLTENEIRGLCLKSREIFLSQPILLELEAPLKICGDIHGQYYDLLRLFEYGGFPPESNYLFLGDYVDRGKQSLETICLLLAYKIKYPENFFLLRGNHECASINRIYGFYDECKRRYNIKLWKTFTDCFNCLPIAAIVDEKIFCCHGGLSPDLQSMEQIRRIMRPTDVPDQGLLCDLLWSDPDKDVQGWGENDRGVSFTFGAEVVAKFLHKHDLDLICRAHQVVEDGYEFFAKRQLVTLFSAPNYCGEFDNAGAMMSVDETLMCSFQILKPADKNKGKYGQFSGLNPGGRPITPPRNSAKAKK
AI-2 QS modul: modulators of Vibrio harveyi AI-2 quorum sensing system; Vibrio harveyi JMH597 AI-2 luminescence/OD600 ratio, 9 h; active compounds read low; strain lacks LuxN and CqsS sensors; 0 = neutral-control median; activity change, % at 7.5 µM; 300,000 tested, 0.4% active; in the data active = activity change below about -75%, passing the limit was not always enough; inconclusive = no clear call, values can overlap the other calls;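 note: luminescence divided by OD600 gain over 9 h not by final OD600 alone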
PP1 inh confirm: human PP1 phosphatase inhibition, confirmation | 1,900 tested, 52% active | purified PP1alpha, OMFP substrate fluorescence | AID 2358 | inhibition, % at 6.7 µM | shares compounds with PP1 inh;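 active = mean PP1 inhibition above a set limit taken from the earlier primary screen, cut at about 15% in these data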
PP5 counter: inhibits human PP5 phosphatase in PP1 counter-screen; purified PP5c, OMFP fluorescence; 1,900 tested, 4% active; inhibition, % at 6.7 µM; shares compounds with PP1 inh; AID 2360;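 active = mean PP5 inhibition over triplicate wells above about 9.5% taken from the earlier PP1 screen, limit read from the data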
Hits are given with their value; – = inactive; ? = inconclusive; · = not tested or not shown. An excerpt weighted towards active compounds, which were near 2.8% of everything screened.

SMILES | pCIP destab | T cruzi repl | UBC13 polyUb | PP1 inh | AI-2 QS modul | PP1 inh confirm | PP5 counter
C#CCNC(=O)C1=C[C@@H](c2csc3ccccc23)C[C@@H](OCc2ccc(CO)cc2)O1 | – | – | – | 73 | – | – | –
COc1ccc(C(=O)NCCS(=O)(=O)NC(C)c2ccccc2)cc1 (stereo unspecified) | · | – | – | – | – | · | ·
CCOc1cc(C2Nc3cccc4cccc(c34)N2)ccc1O | – | – | – | 24 | – | – | –
O=C1C2CCc3ccccc3C2N1c1ccccc1 (stereo unspecified) | · | · | – | – | · | · | ·
N#Cc1c(=O)c2nc(NCCCO)ncc2n2c(=O)c3ccccc3[nH]c12 | – | – | – | 19.8 | – | 16.7 | –
O=C(NCCC1CCCCN1S(=O)(=O)c1ccc(Cl)cc1)C(=O)NCc1cccnc1 (stereo unspecified) | · | – | – | 52 | – | – | –
NNC(=S)Nc1ccc(C(F)(F)F)cc1Cl | – | – | – | – | – | · | ·
Cc1ccc(CSCC2Nc3ccc(C(=O)N4CCN(c5cccc(C)c5)C(C)C4)cc3NC2=O)cc1 (stereo unspecified) | – | – | – | 19 | – | 29 | –
O=C(O)CN1C(=O)/C(=C\c2cc(Br)ccc2OCc2ccccc2Cl)SC1=S | – | – | – | – | – | · | ·
CCCCNC(=O)CCC(=O)Nc1ccc2nc(N3CCN(C)CC3)cc(C)c2c1 | – | – | – | – | – | · | ·
CCCSc1nnc(N2C(=O)C(O)=C(C(=O)c3ccco3)C2c2ccccc2F)s1 (stereo unspecified) | – | – | – | 22 | – | – | –
Cc1ccc(C2C(/C=C3/SC(=S)NC3=O)=C(c3cccs3)Oc3ccccc32)cc1 (stereo unspecified) | – | – | – | 31 | – | 22 | –
Cc1ccc(S(=O)(=O)Nc2ccsc2C#N)cc1 | – | – | – | – | – | · | ·
COc1cccc(C2(O)CCN(CC(=O)NCC3CC3)CC2)c1 | – | – | – | – | – | · | ·
Cc1ccc(C(=O)N/C(=C\c2ccc(-c3cc(Cl)ccc3Cl)o2)C(=O)NCc2cccnc2)cc1 | – | – | – | 18 | – | 16 | –
O=C(CSc1nc2ccsc2c(=O)n1CC1CCC(C(=O)O)CC1)c1ccc(Cl)cc1 (stereo unspecified) | – | – | – | 20 | – | – | –
Cc1ccc(C)c(CSc2ccc3nnc(-c4ccccn4)n3n2)c1 | – | – | – | 22.2 | – | – | –
Cc1cccc(N2CCN(S(=O)(=O)c3ccc4c(c3)CC(=O)N4C)CC2)c1C | – | – | – | 17.8 | – | – | –
COc1ccc(Cc2nnc(NC(=O)Nc3ccc(F)cc3)s2)cc1 | – | – | – | 22 | – | – | –
Oc1cccc2cc3cccc(O)c3c(O)c12 | – | – | – | 35 | – | 24 | –
O=C(CNCCc1ccccc1)Nc1ccc(C(=O)N2CCCCC2)cc1 | – | – | – | – | – | · | ·
O=C(Nc1ccccc1C(=O)O)c1cc(S(=O)(=O)Nc2cccc(F)c2)ccc1Cl | – | – | – | – | – | · | ·
C[C@H]1CN(S(=O)(=O)c2ccc3c(c2)OCCO3)CCN1S(=O)(=O)c1c(F)cccc1F | · | · | – | · | · | · | ·
CCCCCCN(C(=O)CCCCCN1C(=O)NC(c2ccc(-c3ccccc3)cc2)C(C(=O)OCc2ccccc2)=C1C)C(C(=O)NCCCC)c1ccc(OCC(=O)OC)cc1 (stereo unspecified) | – | – | – | 30.1 | – | 19.9 | –
CCCCn1c2ccccc2c2nnc(SCC(=O)NC3=NN=C(c4ccccc4)CS3)nc21 | – | – | – | 26 | – | 27 | –
SMILES | pCIP destab | T cruzi repl | UBC13 polyUb | PP1 inh | AI-2 QS modul | PP1 inh confirm | PP5 counter
COc1ccc(/C=N/NC(=O)c2ccc(NC(C)=O)cc2)cc1COc1ccc(F)cc1F | – | – | – | 21.8 | – | – | –
Nc1cccc(Nc2nc(OC(C(F)(F)F)C(F)(F)F)nc(OC(C(F)(F)F)C(F)(F)F)n2)c1 | – | – | – | 18.2 | – | 16.4 | 15.1
COc1ccc(-c2noc(Cn3cc(S(=O)(=O)N4CCCC4)ccc3=O)n2)cc1 | · | · | – | – | · | · | ·
CN1Cc2c(N3CCOCC3)nc3sc(C#N)c(N)c3c2CC1(C)C | – | – | – | – | – | · | ·
C=CCOc1ccc(/C=C2\SC(=S)N(NS(=O)(=O)c3ccc(C)cc3)C2=O)cc1 | – | – | – | 25 | – | 17 | –
CCC(CC)C(=O)Nc1nnc(SCC(=O)NC2CCCCC2)s1 | – | – | – | – | – | · | ·
Cc1ccc(C(=O)NNC(=O)c2ccncc2)cc1S(=O)(=O)N1CCOCC1 | · | – | – | – | – | · | ·
